Reference: ChEMBL document CHEMBL1667766, “Synthesis of elastin based peptides conjugated to benzisoxazole as a new class of potent antimicrobials--A novel approach to enhance biocompatibility” (2011)
*1 amine or outer side, *2 acyl side, *3 side chain or, on linkers, in order; H or OH if unused. Where a SMILES comes first, the peptide text is derived from it. [ ]: non-standard residue; d: D form. The star is where a group is joined. X2 = CC(C)[C@H](N[*:1])C(=O)NC(=O)[*:2]; X1 = Fc1ccc2c(C3CCN(*)CC3)noc2c1

How the values were obtained:
Type in all cases: functional
Aspergillus flavus [1] = assay: Antifungal activity against Aspergillus flavus after 24 hrs by agar well diffusion method
How it was run: (§1)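 Fungi subcultured in 25 mL nutrient broth for one day to give inoculum, then spread on solidified Sabouraud agar. Wells punched with a 6 mm cork borer and filled with 0.1 mL test solution in DMSO, prepared from a 1 mg/mL stock. Bavistin as reference, DMSO as negative control. Read-out is inhibition zone diameter (mm).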

Fusarium oxysporum [2] = assay: Antifungal activity against Fusarium oxysporum after 24 hrs by agar well diffusion method; how it was run: as §1
Fusarium oxysporum [3] = assay: Antifungal activity against Fusarium oxysporum after 72 hrs by microdilution method
Xanthomonas oryzae [4] = assay: Antimicrobial activity against Xanthomonas oryzae after 72 hrs by microdilution method
Xanthomonas oryzae [5] = assay: Antimicrobial activity against Xanthomonas oryzae after 24 hrs by agar well diffusion method
Klebsiella pneumoniae [6] = assay: Antimicrobial activity against Klebsiella pneumoniae after 24 hrs by agar well diffusion method
How it was run: (§2)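 Bacteria grown in nutrient broth at 37 °C for 24 h, subcultured in 25 mL broth at room temperature, then spread on nutrient agar. Wells (6 mm cork borer) filled with 0.1 mL test solution in DMSO, prepared from a 1 mg/mL stock. Amoxicillin as reference, DMSO as negative control. Plates kept 24 h at 37 °C; inhibition zone measured in mm.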

Staphylococcus [7] = assay: Antimicrobial activity against coagulase positive Staphylococcus after 72 hrs by microdilution method
Escherichia coli [8] = assay: Antimicrobial activity against Escherichia coli after 72 hrs by microdilution method
Aspergillus niger [9] = assay: Antifungal activity against Aspergillus niger after 24 hrs by agar well diffusion method; how it was run: as §1
Staphylococcus [10] = assay: Antimicrobial activity against coagulase positive Staphylococcus after 24 hrs by agar well diffusion method; how it was run: as §2
Escherichia coli [11] = assay: Antimicrobial activity against Escherichia coli after 24 hrs by agar well diffusion method; how it was run: as §2
Klebsiella pneumoniae [12] = assay: Antimicrobial activity against Klebsiella pneumoniae after 72 hrs by microdilution method
Aspergillus flavus [13] = assay: Antifungal activity against Aspergillus flavus after 72 hrs by microdilution method
Aspergillus niger [14] = assay: Antifungal activity against Aspergillus niger after 72 hrs by microdilution method

With NCC(=O)N[C@@H](Cc1ccccc1)C(=O)NCC(=O)N[C@@H](Cc1ccccc1)C(=O)N1CCC[C@H]1C(=O)N1CCC(c2noc3cc(F)ccc23)CC1.O=C(O)C(F)(F)F (H-GFGFP-X1) the “inhibition zone (IZ)” value (Aspergillus flavus [1]) was 21 mm, the “inhibition zone (IZ)” value (Fusarium oxysporum [2]) was 23 mm and the MIC (Fusarium oxysporum [3]) was 8 µg/mL. For the same compound, the MIC (Xanthomonas oryzae [4]) was 9 µg/mL, the “inhibition zone (IZ)” value (Xanthomonas oryzae [5]) was 20 mm and the “inhibition zone (IZ)” value (Klebsiella pneumoniae [6]) was 18 mm. The MIC (Staphylococcus [7]) was 8 µg/mL, the MIC (Escherichia coli [8]) was 8 µg/mL and the “inhibition zone (IZ)” value (Aspergillus niger [9]) was 29 mm. For the same compound, the “inhibition zone (IZ)” value (Staphylococcus [10]) was 18 mm, the “inhibition zone (IZ)” value (Escherichia coli [11]) was 25 mm and the MIC (Klebsiella pneumoniae [12]) was 6 µg/mL. The MIC (Aspergillus flavus [13]) was 8 µg/mL and the MIC (Aspergillus niger [14]) was 6 µg/mL.
In the case of C[C@H](NC(=O)CNC(=O)CN)C(=O)N1CCC[C@H]1C(=O)N1CCC(c2noc3cc(F)ccc23)CC1.O=C(O)C(F)(F)F (H-GGAP-X1), the “inhibition zone (IZ)” value (Aspergillus flavus [1]) is reported as 13 mm, the “inhibition zone (IZ)” value (Fusarium oxysporum [2]) is reported as 16 mm and the MIC (Fusarium oxysporum [3]) is reported as 19 µg/mL. For the same compound, the MIC (Xanthomonas oryzae [4]) was 13 µg/mL, the “inhibition zone (IZ)” value (Xanthomonas oryzae [5]) was 13 mm and the “inhibition zone (IZ)” value (Klebsiella pneumoniae [6]) was 12 mm. The MIC (Staphylococcus [7]) was 16 µg/mL, the MIC (Escherichia coli [8]) was 17 µg/mL and the “inhibition zone (IZ)” value (Aspergillus niger [9]) was 19 mm. The “inhibition zone (IZ)” value (Staphylococcus [10]) was 11 mm, the “inhibition zone (IZ)” value (Escherichia coli [11]) was 18 mm and the MIC (Klebsiella pneumoniae [12]) was 14 µg/mL. The MIC (Aspergillus flavus [13]) was 18 µg/mL and the MIC (Aspergillus niger [14]) was 15 µg/mL.
CC(C)[C@H](NC(=O)CNC(=O)[C@@H]1CCCN1C(=O)[C@H](Cc1ccccc1)NC(=O)CNC(=O)[C@H](Cc1ccccc1)NC(=O)CNC(=O)[C@@H]1CCCN1C(=O)[C@H](Cc1ccccc1)NC(=O)CNC(=O)[C@@H](NC(=O)CNC(=O)[C@@H]1CCCN1C(=O)[C@@H](NC(=O)NC(=O)[C@@H](NC(=O)CNC(=O)[C@@H]1CCCN1C(=O)[C@H](Cc1ccccc1)NC(=O)CNC(=O)[C@H](CCC(=O)O)NC(=O)CN)C(C)C)C(C)C)C(C)C)C(=O)NCC(=O)N[C@H](C(=O)N1CCC[C@H]1C(=O)NCC(=O)N[C@H](C(=O)NCC(=O)N[C@@H](Cc1ccccc1)C(=O)N1CCC[C@H]1C(=O)N1CCC(c2noc3cc(F)ccc23)CC1)C(C)C)C(C)C.O=C(O)C(F)(F)F (H-GEGFPG[X2]VPGVGFPGFGFPGVGVPGVGFP-X1) was tested, and the “inhibition zone (IZ)” value (Aspergillus flavus [1]) was 28 mm, the “inhibition zone (IZ)” value (Fusarium oxysporum [2]) was 28 mm and the MIC (Fusarium oxysporum [3]) was 5 µg/mL. For the same compound, the MIC (Xanthomonas oryzae [4]) was 10 µg/mL, the “inhibition zone (IZ)” value (Xanthomonas oryzae [5]) was 14 mm and the “inhibition zone (IZ)” value (Klebsiella pneumoniae [6]) was 11 mm. For the same compound, the MIC (Staphylococcus [7]) was 13 µg/mL, the MIC (Escherichia coli [8]) was 12 µg/mL and the “inhibition zone (IZ)” value (Aspergillus niger [9]) was 34 mm. For the same compound, the “inhibition zone (IZ)” value (Staphylococcus [10]) was 16 mm, the “inhibition zone (IZ)” value (Escherichia coli [11]) was 12 mm and the MIC (Klebsiella pneumoniae [12]) was 10 µg/mL. For the same compound, the MIC (Aspergillus flavus [13]) was 4 µg/mL and the MIC (Aspergillus niger [14]) was 4 µg/mL.
For Fc1ccc2c(C3CCNCC3)noc2c1, the “inhibition zone (IZ)” value (Aspergillus flavus [1]) was 2 mm, the “inhibition zone (IZ)” value (Fusarium oxysporum [2]) was 4 mm and the MIC (Fusarium oxysporum [3]) was over 50 µg/mL. The MIC (Xanthomonas oryzae [4]) was over 50 µg/mL, the “inhibition zone (IZ)” value (Xanthomonas oryzae [5]) was 4 mm and the “inhibition zone (IZ)” value (Klebsiella pneumoniae [6]) was 3 mm. The MIC (Staphylococcus [7]) was over 50 µg/mL, the MIC (Escherichia coli [8]) was over 50 µg/mL and the “inhibition zone (IZ)” value (Aspergillus niger [9]) was 3 mm. For the same compound, the “inhibition zone (IZ)” value (Staphylococcus [10]) was 3 mm, the “inhibition zone (IZ)” value (Escherichia coli [11]) was 3 mm and the MIC (Klebsiella pneumoniae [12]) was over 50 µg/mL. It also gave an MIC (Aspergillus flavus [13]) of over 50 µg/mL and an MIC (Aspergillus niger [14]) of over 50 µg/mL.
